Several values for one entry are separate records, joined by “and”; a condition that tells them apart may be missing. Identical values can stand only once.
Key:
Cavia porcellus [1] = assay: Evaluated in normal, fasted guinea pig for the percentage reduction in blood glucose level as compared to pretreatment blood glucose values at a dose of 100 mg of free base / kg body weight administered orally; assay type: functional
How it was run: (§1)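 Male and female Hartley guinea pigs, 450–500 g, were food-deprived (water allowed) 18 h and split by sex into groups of four. A zero-time blood sample was taken by cardiac puncture, then drug was given, and blood was drawn again 5 h later. Percent reduction in blood glucose is relative to pretreatment values.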

Monkey [2] = assay: Evaluated in normal, fasted monkey for the percentage reduction in blood glucose level as compared to pretreatment blood glucose values at a dose of 25 mg of free base / kg body weight administered orally; assay type: functional, Cercopithecidae
How it was run: (§2)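 Male and female rhesus monkeys (2–3 kg) were food-deprived, with water, for 18 h. Pretreatment blood was taken from the popliteal vein. Dosing was oral by stomach tube, with repeat sampling 5 h post-dose. Results are percent reduction in blood glucose relative to pretreatment values.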

Monkey [3] = assay: Evaluated in normal, fasted monkey for the percentage reduction in blood glucose level as compared to pretreatment blood glucose values at a dose of 50 mg of free base / kg body weight administered orally; assay type: functional, Cercopithecidae; how it was run: as §2
Monkey [4] = assay: Evaluated in normal, fasted monkey for the percentage reduction in blood glucose level as compared to pretreatment blood glucose values at a dose of 60 mg of free base / kg body weight administered orally; assay type: functional, Cercopithecidae; how it was run: as §2
Monkey [5] = assay: Evaluated in normal, fasted monkey for the percentage reduction in blood glucose level as compared to pretreatment blood glucose values at a dose of 70 mg of free base / kg body weight administered orally; assay type: functional, Cercopithecidae; how it was run: as §2
[6] = Lethal dose required to produce 50% lethality in male and female carworth farms CF-1 strain mice weighing 16-25 g administered intraperitoneally; assay type: toxicity, organism-based; settings: both, CF-1, mouse, in vivo, ip
How it was run: (§3)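 Four mice per dose level. Drug dissolved in distilled water and suspended in 0.5% carboxymethylcellulose or 0.5% gelatin, with pH adjusted by 1 N HCl or 1 N NaOH where the drug tolerated it. Doses logarithmically spaced, given orally or intraperitoneally. Mice observed 7 days after dosing. LD50 derived by the Bliss method, expressed in mg/kg.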

Rattus norvegicus [7] = assay: Compound was evaluated for the blood sugar lowering (hypoglycemic activity ) in the glucose-primed rat at a dose of 50 mg of base/kg; assay type: functional
How it was run: (§4)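 Male Sprague–Dawley rats, 140–150 g, groups of six, fasted 16 h. Each rat got 100 mg glucose s.c. in 0.5 mL isotonic NaCl, then the test agent at once orally as an aqueous carboxymethylcellulose suspension (0.5 mL); controls got vehicle. At 2 h, under light ether, blood was taken by cardiac puncture. Glucose was read by Autoanalyzer (Hoffman method). Values are percent difference from vehicle controls.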

[8] = (§5) Lethal dose required to produce 50% lethality in male and female carworth farms CF-1 strain mice weighing 16-25 g administered orally; settings: both, CF-1, in vivo, po
Rattus norvegicus [9] = assay: Evaluated in glucose-primed, fasted rat for the percentage reduction in blood glucose level as compared to control groups at a dose of 25 mg of free base / kg body weight administered orally; assay type: functional; how it was run: as §4
Rattus norvegicus [10] = assay: Evaluated in glucose-primed, fasted rat for the percentage reduction in blood glucose level as compared to control groups at a dose of 50 mg of free base / kg body weight administered orally; assay type: functional; how it was run: as §4
Rattus norvegicus [11] = assay: Evaluated in glucose-primed, fasted rat for the percentage reduction in blood glucose level as compared to control groups at a dose of 10 mg of free base / kg body weight administered orally; assay type: functional; how it was run: as §4
Rattus norvegicus [12] = assay: Evaluated in glucose primed, adrenalectomized rat for the percentage reduction in blood glucose level as compared to pretreatment blood glucose values at a dose of 25 mg of free base / kg body weight administered orally; assay type: functional
How it was run: (§6)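 Male Sprague–Dawley rats were adrenalectomized 7 days before testing, fasted 16 h, and given 100 mg glucose s.c. per rat. Drug was given orally at once; controls received an equal volume of saline. Blood was taken by cardiac puncture after 2 h. Percent reduction in blood glucose is versus pretreatment values.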

Rattus norvegicus [13] = assay: Evaluated in alloxanized, diabetic rat for the percentage reduction in blood glucose level as compared to pretreatment blood glucose values at a dose of 100 mg of free base / kg body weight administered orally; assay type: functional
How it was run: (§7)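 Three days later, rats positive for urine glucose (reagent strip) formed groups of six. Tail-vein blood was taken before oral dosing and again at 5 h. Percent reduction is versus pretreatment glucose.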

Rattus norvegicus [14] = assay: Evaluated in alloxanized, diabetic rat for the percentage reduction in blood glucose level as compared to pretreatment blood glucose values at a dose of 200 mg of free base / kg body weight administered orally; assay type: functional; how it was run: as §7
[15] = Lethality in 50% (LD50) of male and female CF-1 strain mice weighing 16-25g, intraperitoneal administration; assay type: ADME, organism-based; settings: both, CF-1, mouse, in vivo, ip; how it was run: as §3
[16] = Dose that produces lethality in 50% (LD50) of male and female carworth farms CF-1 strain mice weighing 16-25 g oral (po) route of administration; assay type: ADME, organism-based; settings: both, CF-1, mouse, in vivo; how it was run: as §3
Rattus norvegicus [17] = assay: Compound was evaluated for the blood sugar lowering (hypoglycemic activity) in the glucose-primed rat at a dose of 100 mg/kg; Increase in blood sugar level.; assay type: functional; how it was run: as §4
Cavia porcellus [18] = assay: Evaluated in normal, fasted guinea pig for the percentage reduction in blood glucose level after 5 hr as compared to pretreatment blood glucose values at a dose of 100 mg of free base / kg body weight administered orally; assay type: functional; how it was run: as §1
Cavia porcellus [19] = assay: Evaluated in normal, fasted guinea pig for the percentage reduction in blood glucose level after 5 hr as compared to pretreatment blood glucose values at a dose of 125 mg of free base / kg body weight administered orally; assay type: functional; how it was run: as §1
Cavia porcellus [20] = assay: Evaluated in normal, fasted guinea pig for the percentage reduction in blood glucose level after 5 hr as compared to pretreatment blood glucose values at a dose of 150 mg of free base / kg body weight administered orally; assay type: functional; how it was run: as §1
Cavia porcellus [21] = assay: Evaluated in normal, fasted guinea pig for the percentage reduction in blood glucose level after 5 hr as compared to pretreatment blood glucose values at a dose of 160 mg of free base / kg body weight administered orally; assay type: functional; how it was run: as §1
Monkey [22] = assay: Evaluated in normal, fasted monkey for the percentage reduction in blood glucose level after 5 hr as compared to pretreatment blood glucose values at a dose of 20 mg of free base / kg body weight administered orally; assay type: functional, Cercopithecidae; how it was run: as §2
Monkey [23] = assay: Evaluated in normal, fasted monkey for the percentage reduction in blood glucose level after 5 hr as compared to pretreatment blood glucose values at a dose of 40 mg of free base / kg body weight administered orally; assay type: functional, Cercopithecidae; how it was run: as §2
Rattus norvegicus [24] = assay: Evaluated in glucose-primed, fasted rat for the percentage reduction in blood glucose level after 2 hr as compared to control groups at a dose of 250 mg of free base / kg body weight administered orally; assay type: functional; how it was run: as §4
Rattus norvegicus [25] = assay: Evaluated in glucose-primed, fasted rat for the percentage reduction in blood glucose level after 2 hr as compared to control groups at a dose of 500 mg of free base / kg body weight administered orally; assay type: functional; how it was run: as §4
Rattus norvegicus [26] = assay: Evaluated in glucose-primed, fasted rat for the percentage reduction in blood glucose level after 2 hr as compared to control groups at a dose of 10 mg of free base / kg body weight administered orally; assay type: functional; how it was run: as §4
Rattus norvegicus [27] = assay: Evaluated in glucose-primed, fasted rat for the percentage reduction in blood glucose level after 2 h as compared to control groups at a dose of 25 mg of free base / kg body weight administered orally; assay type: functional; how it was run: as §4
Rattus norvegicus [28] = assay: Evaluated in glucose primed, adrenalectomized rat for the percentage reduction in blood glucose level after 2 hr as compared to pretreatment blood glucose values at a dose of 10 mg of free base / kg body weight administered orally; assay type: functional; how it was run: as §6
Rattus norvegicus [29] = assay: Evaluated in glucose primed, adrenalectomized rat for the percentage reduction in blood glucose level after 2 hr as compared to pretreatment blood glucose values at a dose of 20 mg of free base / kg body weight administered orally; assay type: functional; how it was run: as §6
[30] = as §5; assay type: toxicity, organism-based; settings: both, CF-1, mouse, in vivo, po; how it was run: as §3
Rattus norvegicus [31] = assay: Blood sugar lowering (hypoglycemic activity) in the glucose-primed rat at a dose of 100 mg/kg; Decrease in blood sugar level.; assay type: functional; how it was run: as §4
Rattus norvegicus [32] = assay: Evaluated in glucose-primed, fasted rat for the percentage reduction in blood glucose level as compared to control groups at a dose of 100 mg of free base / kg body weight administered orally; assay type: functional; how it was run: as §4
Rattus norvegicus [33] = assay: Evaluated in glucose-primed, fasted rat for the percentage reduction in blood glucose level as compared to control groups at a dose of 150 mg of free base / kg body weight administered orally; assay type: functional; how it was run: as §4
Rattus norvegicus [34] = assay: Evaluated in alloxanized, diabetic rat for the percentage reduction in blood glucose level as compared to pretreatment blood glucose values at a dose of 150 mg of free base / kg body weight administered orally; assay type: functional; how it was run: as §7
Cavia porcellus [35] = assay: Evaluated in normal, fasted guinea pig for the percentage reduction in blood glucose level as compared to pretreatment blood glucose values at a dose of 100 mg of free base / kg body weight administered orally

SMILES: Br.CC(C)N(CCCOc1ccc(N/C(=N\c2ccccc2)c2ccccc2)cc1)C(C)C
- Reduction (Cavia porcellus [1]): 33.5% and 20%
- Reduction (Monkey [2]): 0%
- Reduction (Monkey [3]): 26.5%
- Reduction (Monkey [4]): 32.3%
- Reduction (Monkey [5]): 39%
- LD50 [6]: 140 mg/kg
- Change (Rattus norvegicus [7]): 32.2%
- LD50 [8]: 347 mg/kg
- Reduction (Rattus norvegicus [9]): 21.2%
- Reduction (Rattus norvegicus [10]): 32.2%
- Reduction (Rattus norvegicus [11]): 10.9%
- Reduction (Rattus norvegicus [12]): 30.6%
- Reduction (Rattus norvegicus [13]): 15%
- Reduction (Rattus norvegicus [14]): 21.5%

SMILES: Br.c1ccc(/N=C(\Nc2ccc(OCCN3CCCC3)cc2)c2ccccc2)cc1
- LD50 [15]: 117 mg/kg
- LD50 [16]: 500 mg/kg
- Change (Rattus norvegicus [17]): 35%

SMILES: Cc1ccc(S(=O)(=O)NC(=O)NN2CCCCCC2)cc1 [TOLAZAMIDE]
- Reduction (Cavia porcellus [18]): 33.5%
- Reduction (Cavia porcellus [19]): 26.7%
- Reduction (Cavia porcellus [20]): 30.4%
- Reduction (Cavia porcellus [21]): 25%
- Reduction (Monkey [22]): 11%
- Reduction (Monkey [23]): 26.7%
- Reduction (Rattus norvegicus [24]): 42.9%
- Reduction (Rattus norvegicus [25]): 51.1%
- Reduction (Rattus norvegicus [26]): 28.1%
- Reduction (Rattus norvegicus [27]): 50%
- Reduction (Rattus norvegicus [13]): 0%
- Reduction (Rattus norvegicus [28]): 75.8%
- Reduction (Rattus norvegicus [29]): 85.6%

SMILES: Br.CC(C)N(CCOc1ccc(N/C(=N\c2ccccc2)c2ccccc2)cc1)C(C)C
- Reduction (Monkey [2]): 0%
- Reduction (Monkey [3]): 31.9%
- Reduction (Monkey [4]): 45%
- LD50 [6]: 273 mg/kg
- LD50 [30]: 900 mg/kg
- Change (Rattus norvegicus [31]): 31.2%
- Reduction (Rattus norvegicus [10]): 12.9%
- Reduction (Rattus norvegicus [32]): 31.2%
- Reduction (Rattus norvegicus [33]): 32%
- Reduction (Rattus norvegicus [12]): 33.4%
- Reduction (Rattus norvegicus [13]): 16.5%
- Reduction (Rattus norvegicus [34]): 37.3%
- Reduction (Cavia porcellus [35]): 10.6%
